Data as given in the RNAGym collection of RNA variant scans (doi:10.1126/science.aae0568).
This sample holds only a part of the variants without activity.

B1: tRNA (parent)
chain: GUUCCGUUGGCGUAAUGGUAACGCGUCUCCCUCCUAAGGAGAAGACUGCGGGUUCGAGUCCCGUACGGAACG

Variants of: B1
Assay: yeast fitness relative to wild type (ratio to wild type); higher = fitter; tRNA-Arg(CCU), competitive growth, 37 C, YPD
Outline: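 Genotype frequency changes were the basis for Darwinian fitness relative to wild type. The frequencies came from 100-nucleotide paired-end sequencing of gene amplicons from the start population and each end population of pooled yeast strains with tRNA-Arg(CCU) gene variants at the native locus. Competition ran in YPD at 37°C for 24 hours in six replicates, genotypes needed ≥ 100 starting reads, and estimates < 0.5 were set to 0.5.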
GUACCGUUGGCGUAAUGGUAACGCGUCUCCCUCCUAAGGUGAAGACUGCGGGUUCGAGUCCCGUACGGAACG [U3A A40U] showed a yeast fitness of 0.841. Variant GUACCGUUGGCGUAAUGGUAACGCGUCUCCCUCCUAAGGAGCAGACUGCGGGUUCGAGUCCCGUUUCGAACG [U3A A42C A65U C66U G67C] has a yeast fitness of 0.569. For GUACCGUUGGCGUAAUGGUAACGCGUCUCCCUCCUAAGGAGGAGACUGCGGCUUCGGGUCCCGUACGGAACG [U3A A42G G52C A57G], the yeast fitness was at most 0.5. In the case of GUACCGUUGGCGUAAUGGUAACGCGUCUCCCUCCUAAGGAGUAGACUGCGGGUUCGAGUCCCGUACGGAACG [U3A A42U], the yeast fitness is reported as 0.846. With GUACCGUUGGCGUAAUGGUAACGCGUCUCCCUCCUAAGGAGUGGACUCCGGGAUCGAGUCCCGUACGGCACG [U3A A42U A43G G48C U53A A69C] the yeast fitness was at most 0.5. For GUACCGUUGGCGUAAUGGUAACGCGUCUCCCUCCUAAGGAGACGACUGCGGGUUCGAGUCCCGUACGGAACG [U3A A43C], the yeast fitness was 0.883. With GUACCGUUGGCGUAAUGGUAACGCGUCUCCCUCCUAAGGAGAUGACUGCGGGUUCGAGUCCCGUACGGAACG [U3A A43U] the yeast fitness was 0.929. Work on GUACCGUUGGCGUAAUGGUAACGCGUCUCCCUCCUAAGGAGAUGACUGCGGGUUCGAGUCCCGUAUGGAACG [U3A A43U C66U] yielded a yeast fitness of 0.635. Variant GUACCGUUGGCGUAAUGGUAACGCGUCUCCCUCCUAAGGAGAAGACUGCGGGUUCGGGUCCCGUACGGAACG [U3A A57G] has a yeast fitness of 0.776. For GUACCGUUGGCGUAAUGGUAACGCGUCUCCCUCCUAAGGAGAAGACUGCGGGUUCGUGUCCCGUACGGAACG [U3A A57U], the yeast fitness was 0.754. For GUACCGUUGGCGUAAUGGUAACGCGUCUCCCUCCUAAGGAGAAGACUGCGGGUUCGAGUCCCGUCCGGACCG [U3A A65C A70C], the yeast fitness was 0.679. GUACCGUUGGCGUAAUGGUAACGCGUCUCCCUCCUAAGGAGAAGACUGCGGGUUCGAGUCCCGUGCGGAACG [U3A A65G] gave a yeast fitness of 0.899. For GUACCGUUGGCGUAAUGGUAACGCGUCUCCCUCCUAAGGAGAAGACUGCGGGUUCGAGUCCCGUUCGGAACG [U3A A65U], the yeast fitness was 0.704. With GUACCGUUGGCGUAAUGGUAACGCGUCUCCCUCCUAAGGAGAAGACUGCGGGUUCGAGUCCCGUACGGUACG [U3A A69U] the yeast fitness was 0.999. In the case of GUACCGUUGGCGUAAUGGUAACGCGUCUCCCUCCUAAGGAGAAGACUGCGGGUUCGAGUCCCGUACGGAGCG [U3A A70G], the yeast fitness is reported as 1. GUAACGUUGGCGUAAUGGUAACGCGUCUCCCUCCUAAGGAGAAGACUGCGGGUUCGAGUCCCGUACGGAACG [U3A C4A] gave a yeast fitness of 0.681. With GUAACGUUGGCGUAAUGGUAUCGCGUCUCCCUCCUAAGGAGAAGACUGCGGGUUCGAGUCCCGUACGGAACG [U3A C4A A21U] the yeast fitness was at most 0.5. In the case of GUAACGUUGGCGUAAUGGUAUCGCGUCUCCCUCCUAAGGAGAAGACUGCGGGUUCCAAUCCCGUACGGAACG [U3A C4A A21U G56C G58A], the yeast fitness is reported as at most 0.5. Work on GUAACGUUGGCGUAAUGCUAACGCGUCUCCCUCUUGAGGAGAAGACUGCGGGUUCGAGUCCCCUACGGAACG [U3A C4A G18C C34U A36G G63C] yielded a yeast fitness of at most 0.5. For GUAACGUCGGCGUAAUGGUAACGCGUCUGCCUCCUACGGAGAAGACUGCGGGUUCGAGUCCCGUACGGAACG [U3A C4A U8C C29G A37C], the yeast fitness was 0.581. Variant GUAACGUCGGCGUAAUGGUAACGCGUCUGCCUCCUACGGAGAAGACUGCGGGUUCGAGUCCUGUACGGAUCG [U3A C4A U8C C29G A37C C62U A70U] has a yeast fitness of at most 0.5. GUAGCGUUGGCGUAAUGGUAACGCGUCUCCCUCCUAAGGAGAAGACUGCGGGUUCGAGUCCCGUACGGAACG [U3A C4G] gave a yeast fitness of 0.792. With GUAGCGUUGGCGUAAUGGUAACGCGUCUCCCUCCUAAGGAGGAGACUGCGGGUUCGAGUCCCGUACGGAACG [U3A C4G A42G] the yeast fitness was at most 0.5. Work on GUAGCGUUGGCGUAAUGGUAACGCGUCUCCCUCCUAAGGAGAGGACCGCGGGUUCGAGUCCCGUACGGAACG [U3A C4G A43G U47C] yielded a yeast fitness of at most 0.5. GUAGCGUUGGCGUAAUGGUAACGCGUCUCCCUCCUAAGGAGAAGACUGCGGGUUCGAGUCCUGUACGGACCG [U3A C4G C62U A70C] showed a yeast fitness of 0.754. For GUAGCAUUGGCGUAAUGGUAACGCGGCUCCCUCCUAAGGAGAAGACUGCGGGUUCGAGUCCCGUAUGGAACG [U3A C4G G6A U26G C66U], the yeast fitness was at most 0.5. GUAGCGUUAGGGUAAUGGUAACGCGUCUCCCUCCUAAGGAGAAGUCUGCGGGUUCGAGUCCCGUACGGAACG [U3A C4G G9A C11G A45U] gave a yeast fitness of at most 0.5. GUAGCGUUGGCGUAAUGGUAACGCGUCUCCCUCCUAAGGAAAAGACUGCGGGUUCGAGUCCCCUAAGGAACG [U3A C4G G41A G63C C66A] gave a yeast fitness of 0.576. With GUAGCGUAGGCGUAAUGGUAACGCGUCUCCCUCCUAAGGAGAAGACUGGGGGUUCGAGUCCCGUACGGAACG [U3A C4G U8A C49G] the yeast fitness was at most 0.5. With GUAUCGUUGGCGUAAUGGUAACGCGUCUCCCUCCUAAGGAGAAGACUGCGGGUUCGAGUCCCGUACGGAACG [U3A C4U] the yeast fitness was 0.874. In the case of GUAUUGUUGGCGUAAUGGUAACGCGUCUCCCUCCUAAGGAGAAGACUGCGGGUUCGAGUCCCGUACGGAACG [U3A C4U C5U], the yeast fitness is reported as 0.594. GUAUUGUUGGCGUAAUGGUAACGCGUCUCCCUCCUAAGGAGAAGACUCAGGGUUCGAGUCCCGUACCGAUCG [U3A C4U C5U G48C C49A G67C A70U] gave a yeast fitness of 0.663. With GUAUCGUUGGCGUAAUGGUAACGCGUCUCCCUUCUAAGGAGAAGACUGCGGGUUCGAGUCACGUACGGAACG [U3A C4U C33U C61A] the yeast fitness was at most 0.5. With GUAUCGUUGGCGUAAUGGUAACGCGUCUCCCUCCUAAGGAGAAGACUGCGGGUUCGAGUCGCCUACGGAACG [U3A C4U C61G G63C] the yeast fitness was at most 0.5. For GUAUCGUUGGCGUAAUGGUAACGCCUCUCCCUCCUAAGGAGAAGACUGCGGGUUCGAGUCCCGUACGGAACG [U3A C4U G25C], the yeast fitness was at most 0.5. For GUAUCGUUGGCGUAAUGGUAACGCCUCUCCCUCCUAAGGAGAAGACUGCGGGUUCGAGUCCCCUACGGAACG [U3A C4U G25C G63C], the yeast fitness was at most 0.5. Work on GUAUCGUUGGCGUAAUGGUAACGCGUCUCCCUCCUAAGGAGAAGACUGCGGGUUCGAGUCCCGUACCGAACG [U3A C4U G67C] yielded a yeast fitness of 0.624.
